SMILES strings stand for the structures. Activity calls are given as the source filed them. The calls are words filed in the database; no cut-off is given here.

These results are taken from ChEMBL document CHEMBL4033781 (J Med Chem, 2018).

For data set [1], the target named is N+/K+ ATPase alpha-4/beta-1 (Rattus norvegicus, UniProt Q64541). As to the kind of experiment: Inhibition of recombinant rat Na+/K+-ATPase alpha4/beta1 expressed in baculovirus infected insect Sf9 cell membranes using [gamma-32P]ATP as substrate preincubated for 10 mins followed by substrate addition measured after 30 mins in presence of Na+, K+ and Mg2+ by liquid scintillation counting. A digest of the protocol:
(§1)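 Rat α/β1 isoforms were expressed in baculovirus-infected Sf9 cells (72 h, 27 °C), washed in 10 mM imidazole-HCl pH 7.5 with 1 mM EGTA, and homogenised. Homogenates were assayed in 120 mM NaCl, 30 mM KCl, 3 mM MgCl₂, 0.2 mM EGTA and 30 mM Tris-HCl pH 7.4. Reactions were started with 2 mM γ[³²P]-ATP (final) and run 30 min at 37 °C. Released ³²Pi was extracted as phosphomolybdate into isobutanol and scintillation counted. IC50 came from single-site dose–response fits.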

The target in data set [2] is Na+/K+ ATPase alpha-1/beta-1 (Rattus norvegicus, UniProt P06685+P07340). As to the kind of experiment: Inhibition of recombinant rat Na+/K+-ATPase alpha1/beta1 expressed in baculovirus infected insect Sf9 cell membranes using [gamma-32P]ATP as substrate preincubated for 20 mins followed by substrate addition measured after 30 mins by liquid scintillation counting. In outline: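 Rat α/β1 isoforms were expressed in baculovirus-infected Sf9 cells (72 h, 27 °C), washed in 10 mM imidazole-HCl pH 7.5 with 1 mM EGTA, and homogenised. Homogenates were assayed in 120 mM NaCl, 30 mM KCl, 3 mM MgCl₂, 0.2 mM EGTA and 30 mM Tris-HCl pH 7.4. Reactions were started with 2 mM γ[³²P]-ATP (final) and run 30 min at 37 °C. Released ³²Pi was extracted as phosphomolybdate into isobutanol and scintillation counted. Activity was taken as the 1 mM ouabain-sensitive fraction. IC50 came from single-site dose–response fits.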

Data set [3] addresses T1, Voltage-gated inwardly rectifying potassium channel KCNH2 (Homo sapiens, UniProt Q12809). Description: Displacement of Tracer Red from human ERG expressed in cell membranes up to 60 uM by fluorescence polarization assay. A digest of the protocol: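 Competitive fluorescence polarization displacement of a fluorescently tagged hERG ligand used membranes from cells stably expressing hERG. Compounds were tested up to 60 μM.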
A general note: Fluorescence polarisation rises when a labelled molecule tumbles more slowly, as on binding a larger partner.

For data set [4], the target named is Na+/K+ ATPase alpha-2/beta-1 (Rattus norvegicus, UniProt P06686+P07340). Description: Inhibition of recombinant rat Na+/K+-ATPase alpha2/beta1 expressed in baculovirus infected insect Sf9 cell membranes using [gamma-32P]ATP as substrate preincubated for 20 mins followed by substrate addition measured after 30 mins by liquid scintillation counting. In outline: as §1

The target in data set [5] is Na+/K+ ATPase alpha-3/beta-1 (Rattus norvegicus, UniProt P06687+P07340). As to the kind of experiment: Inhibition of recombinant rat Na+/K+-ATPase alpha3/beta1 expressed in baculovirus infected insect Sf9 cell membranes using [gamma-32P]ATP as substrate preincubated for 20 mins followed by substrate addition measured after 30 mins by liquid scintillation counting. In outline:
as §1

Data set [6] addresses Sodium/potassium-transporting ATPase subunit alpha-4 (Rattus norvegicus) (UniProt Q64541). Description: Inhibition of Na+/K+-ATPase alpha4 in Long Evans rat cauda epididymis sperm assessed as reduction in sperm progressive motility at 10^-12 to 10^-4 M after 1 hr by SYTO staining based microscopic method.
The target is the same in data set [7]. Description: Inhibition of Na+/K+-ATPase alpha4 in Long Evans rat cauda epididymis sperm assessed as reduction in sperm straight line velocity at 10^-12 to 10^-4 M after 1 hr by SYTO staining based microscopic method.
For data set [8] the target is unchanged. Description: Inhibition of Na+/K+-ATPase alpha4 in Long Evans rat cauda epididymis sperm assessed as reduction in sperm curvilinear velocity at 10^-12 to 10^-4 M after 1 hr by SYTO staining based microscopic method.
Data set [9] shares this target. As to the kind of experiment: Inhibition of Na+/K+-ATPase alpha4 in Long Evans rat cauda epididymis sperm assessed as reduction in sperm average path velocity at 10^-12 to 10^-4 M after 1 hr by SYTO staining based microscopic method.
Data set [10] has the same target. Description: Inhibition of Na+/K+-ATPase alpha4 in Long Evans rat cauda epididymis sperm assessed as reduction in sperm average path linearity at 10^-12 to 10^-4 M after 1 hr by SYTO staining based microscopic method.
The target is the same in data set [11]. As to the kind of experiment: Inhibition of Na+/K+-ATPase alpha4 in Long Evans rat cauda epididymis sperm assessed as reduction in sperm beat cross frequency at 10^-12 to 10^-4 M after 1 hr by SYTO staining based microscopic method.
For data set [12] the target is unchanged. Description: Inhibition of Na+/K+-ATPase alpha4 in Long Evans rat cauda epididymis sperm assessed as reduction in sperm motility at 10^-8 M preincubated for 1 hr followed by compound washout measured up to 2 hrs by SYTO staining based microscopic method. In outline: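 Rat cauda epididymal sperm in modified Tyrode's medium were treated with or without compound. Motility was measured by SYTO 21/CASA before and after three washes in modified Tyrode's medium, at times up to 2 h. Values are mean ± SEM of three determinations.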

The subject of data set [13] is MCF7. As to the kind of experiment: Antiproliferative activity against human MCF7 cells up to 100 uM after 72 hrs by AlamarBlue assay. The format is cell-based. The settings on record: mcf7, 72 h. (Resazurin is reduced to fluorescent resorufin, in cell work by metabolically active cells.)
In data set [14] the target is Sodium/potassium-transporting ATPase subunit alpha-4 (Rattus norvegicus) (UniProt Q64541). Description: Inhibition of Na+/K+-ATPase alpha4 in Long Evans rat cauda epididymis sperm assessed as reduction in total sperm motility at 10^-12 to 10^-4 M after 1 hr by SYTO staining based microscopic method.
Sequence of Sodium/potassium-transporting ATPase subunit alpha-4 (Rattus norvegicus) (Q64541 whole entry): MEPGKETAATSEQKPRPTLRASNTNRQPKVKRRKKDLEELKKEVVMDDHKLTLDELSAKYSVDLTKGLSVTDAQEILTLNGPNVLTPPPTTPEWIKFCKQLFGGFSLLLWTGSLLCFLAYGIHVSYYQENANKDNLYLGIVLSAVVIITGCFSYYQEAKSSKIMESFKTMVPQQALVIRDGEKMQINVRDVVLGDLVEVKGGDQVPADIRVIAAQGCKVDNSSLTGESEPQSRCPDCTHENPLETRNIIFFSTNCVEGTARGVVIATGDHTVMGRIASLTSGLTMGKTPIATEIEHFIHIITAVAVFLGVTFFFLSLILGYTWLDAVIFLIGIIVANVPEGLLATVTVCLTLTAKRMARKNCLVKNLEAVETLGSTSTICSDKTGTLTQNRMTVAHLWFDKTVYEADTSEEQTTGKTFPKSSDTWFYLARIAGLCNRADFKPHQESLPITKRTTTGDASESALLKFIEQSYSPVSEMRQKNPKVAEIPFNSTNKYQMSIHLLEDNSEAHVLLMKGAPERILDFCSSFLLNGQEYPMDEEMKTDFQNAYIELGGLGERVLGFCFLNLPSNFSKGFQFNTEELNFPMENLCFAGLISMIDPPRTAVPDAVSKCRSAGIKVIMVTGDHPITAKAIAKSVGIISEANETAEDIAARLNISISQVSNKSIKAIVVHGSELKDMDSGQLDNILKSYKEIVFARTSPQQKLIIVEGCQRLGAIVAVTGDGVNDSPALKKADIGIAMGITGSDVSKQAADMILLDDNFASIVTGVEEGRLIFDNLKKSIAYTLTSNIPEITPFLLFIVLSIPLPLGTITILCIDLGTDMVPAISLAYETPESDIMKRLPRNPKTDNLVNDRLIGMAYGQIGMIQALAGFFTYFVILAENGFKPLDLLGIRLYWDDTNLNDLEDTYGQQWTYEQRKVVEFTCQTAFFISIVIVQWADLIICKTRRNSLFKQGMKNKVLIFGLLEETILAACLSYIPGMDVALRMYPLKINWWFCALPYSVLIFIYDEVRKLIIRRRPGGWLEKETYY
Data set [15] addresses T1, Voltage-gated inwardly rectifying potassium channel KCNH2. Description: Displacement of Tracer Red from human ERG expressed in cell membranes by fluorescence polarization assay. In outline:
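Competitive fluorescence polarization binding assay using membranes from cells stably expressing hERG, measuring displacement of a fluorescently tagged hERG ligand. Test compounds were run at concentrations up to 60 μM.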

T1 sequence (Q12809 whole entry): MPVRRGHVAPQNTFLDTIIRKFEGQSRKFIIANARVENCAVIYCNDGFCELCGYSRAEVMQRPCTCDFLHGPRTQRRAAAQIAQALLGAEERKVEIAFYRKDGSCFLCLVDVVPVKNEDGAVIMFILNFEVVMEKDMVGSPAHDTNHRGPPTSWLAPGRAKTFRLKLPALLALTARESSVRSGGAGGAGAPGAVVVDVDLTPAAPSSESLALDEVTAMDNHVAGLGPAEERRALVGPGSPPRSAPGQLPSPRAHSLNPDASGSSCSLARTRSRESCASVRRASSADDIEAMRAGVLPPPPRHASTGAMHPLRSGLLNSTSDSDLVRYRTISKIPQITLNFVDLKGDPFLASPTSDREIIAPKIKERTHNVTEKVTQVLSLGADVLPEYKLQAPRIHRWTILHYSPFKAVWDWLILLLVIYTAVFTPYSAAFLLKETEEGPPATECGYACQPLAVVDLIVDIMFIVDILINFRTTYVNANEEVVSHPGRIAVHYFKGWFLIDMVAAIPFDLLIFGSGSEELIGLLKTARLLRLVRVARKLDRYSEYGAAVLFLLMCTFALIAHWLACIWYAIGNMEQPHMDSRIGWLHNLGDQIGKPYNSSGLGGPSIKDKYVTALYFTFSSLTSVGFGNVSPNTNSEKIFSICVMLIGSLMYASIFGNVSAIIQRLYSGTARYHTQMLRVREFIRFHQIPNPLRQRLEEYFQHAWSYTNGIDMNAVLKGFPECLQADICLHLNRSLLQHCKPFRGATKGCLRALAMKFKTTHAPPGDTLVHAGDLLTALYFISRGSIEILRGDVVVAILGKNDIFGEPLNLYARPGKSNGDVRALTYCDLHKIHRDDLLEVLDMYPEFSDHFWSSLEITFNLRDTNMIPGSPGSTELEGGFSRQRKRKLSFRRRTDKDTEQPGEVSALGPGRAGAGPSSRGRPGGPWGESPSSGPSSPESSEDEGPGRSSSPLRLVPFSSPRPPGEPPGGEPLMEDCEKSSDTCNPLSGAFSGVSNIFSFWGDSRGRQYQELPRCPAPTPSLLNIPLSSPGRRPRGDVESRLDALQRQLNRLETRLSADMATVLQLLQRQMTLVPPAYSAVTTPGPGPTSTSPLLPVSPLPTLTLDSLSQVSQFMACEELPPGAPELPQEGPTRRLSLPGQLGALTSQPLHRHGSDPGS
Sequence of N+/K+ ATPase alpha-4/beta-1 (Q64541 whole entry, other chains not shown, canonical isoform): as the sequence (Q64541 whole entry) above

Turning to `COc1ccc(-c2cn(C[C@H]3CC[C@]4(O)[C@@H]5CC[C@]6(O)C[C@@H](O)C[C@@H](O)[C@]6(CO)[C@H]5[C@H](O)C[C@]34C)nn2)cc1`, the IC50 in [1] lay within 15000 to 39000 nM.
Still for that read-out and setting: the value for `COCO[C@H]1C[C@H]2OC(C)(C)OC[C@]23[C@@H]2[C@@H](CC[C@]3(O)C1)[C@@]1(OCOC)CC[C@H](/C=N/O)[C@@]1(C)C[C@H]2OCOC` was 1.4 to 2.9 nM; that for `COCO[C@@H]1[C@H]2OC(C)(C)O[C@H]2[C@H](O[C@H]2C[C@H]3OC(C)(C)OC[C@]34[C@@H]3[C@@H](CC[C@]4(O)C2)[C@@]2(O)CC[C@H](C=O)[C@@]2(C)C[C@H]3OCOC)O[C@H]1C` was 4.9 to 7.1 nM; that for `COCO[C@H]1C[C@H]2OC(C)(C)OC[C@]23[C@@H]2[C@@H](CC[C@]3(O)C1)[C@@]1(OCOC)CC[C@H](C(O)C(F)(F)F)[C@@]1(C)C[C@H]2OCOC` (mixture of isomers) was 5600 to 5900 nM.
On the same count and under the same terms, the value for `COCO[C@H]1C[C@H]2OC(C)(C)OC[C@]23[C@@H]2[C@@H](CC[C@]3(O)C1)[C@@]1(OCOC)CC[C@H](C#N)[C@@]1(C)C[C@H]2OCOC` was 16000 to 37000 nM; that for `COCO[C@H]1C[C@H]2OC(C)(C)OC[C@]23[C@@H]2[C@@H](CC[C@]3(O)C1)[C@@]1(OCOC)CC[C@H](c3cn(Cc4ccccc4)nn3)[C@@]1(C)C[C@H]2OCOC` was 5 to 6.9 nM; that for `C[C@@H]1O[C@@H](O[C@H]2C[C@@H](O)[C@]3(CO)[C@H]4[C@H](O)C[C@]5(C)[C@@H](C(O)c6cn(Cc7ccccc7)nn6)CC[C@]5(O)[C@@H]4CC[C@]3(O)C2)[C@H](O)[C@H](O)[C@H]1O` (mixture of isomers) was 1200 to 1500 nM.
Take `COCO[C@H]1C[C@H]2OC(C)(C)OC[C@]23[C@@H]2[C@@H](CC[C@]3(O)C1)[C@@]1(OCOC)CC[C@H](CO)[C@@]1(C)C[C@H]2OCOC`: the results for the half-inhibitory concentration (IC50) in data set [2], in data set [4] and in [5] were greater than 100000 nM, 6600 nM and greater than 100000 nM, respectively. Also, in [3], the “inhibition (INH)” value was “Not Active”. The inhibition result in data set [6], in data set [7], in [8], in [9], in data set [10] and in [11] was “Active” in each case. In addition, the inhibition entry in data set [12] and in data set [14] was “Active” each time. Also, in data set [13], the Activity entry was “Non-Toxic”.
`C[C@@H]1O[C@@H](O[C@H]2C[C@@H](O)[C@]3(CO)[C@H]4[C@H](O)C[C@]5(C)[C@@H](C6=CC(=O)OC6)CC[C@]5(O)[C@@H]4CC[C@]3(O)C2)[C@H](O)[C@H](O)[C@H]1O` [OUABAIN] came in with an IC50 in [15] of 5800 nM.
Take `C#CC(O)[C@H]1CC[C@]2(OCOC)[C@@H]3CC[C@]4(O)C[C@@H](OCOC)C[C@H]5OC(C)(C)OC[C@]54[C@H]3[C@H](OCOC)C[C@]12C` (mixture of isomers): in [1], the IC50 fell in the range of 10 to 60 nM.
On the same count and under the same terms, the value for `C[C@]12C[C@@H](O)[C@H]3[C@@H](CC[C@]4(O)C[C@@H](O)C[C@@H](O)[C@]34CO)[C@@]1(O)CC[C@@H]2c1cn(Cc2ccc(Cl)cc2)nn1` was 32 to 43 nM.
For the molecule `COCO[C@@H]1[C@H]2OC(C)(C)O[C@H]2[C@H](O[C@H]2C[C@H]3OC(C)(C)OC[C@]34[C@@H]3[C@@H](CC[C@]4(O)C2)[C@@]2(O)CC[C@H](C(O)c4cn(Cc5ccc(F)cc5)nn4)[C@@]2(C)C[C@H]3OCOC)O[C@H]1C` (mixture of isomers), in data set [1], the IC50 lay within 12 to 70 nM.
Same read-out and setting: the value for `COCO[C@H]1C[C@H]2OC(C)(C)OC[C@]23[C@@H]2[C@@H](CC[C@]3(O)C1)[C@@]1(OCOC)CC[C@H](C(=O)O)[C@@]1(C)C[C@H]2OCOC` was 39 to 77 nM; that for `C[C@]12C[C@@H](O)[C@H]3[C@@H](CC[C@]4(O)C[C@@H](O)C[C@@H](O)[C@]34CO)[C@@]1(O)CC[C@@H]2c1cn(Cc2ccc(F)cc2)nn1` was 32 to 49 nM; that for `COCO[C@@H]1[C@H]2OC(C)(C)O[C@H]2[C@H](O[C@H]2C[C@H]3OC(C)(C)OC[C@]34[C@@H]3[C@@H](CC[C@]4(O)C2)[C@@]2(O)CC[C@H](C#N)[C@@]2(C)C[C@H]3OCOC)O[C@H]1C` was 33 to 62 nM.
Still for that read-out and setting: the value for `COCO[C@@H]1[C@H]2OC(C)(C)O[C@H]2[C@H](O[C@H]2C[C@H]3OC(C)(C)OC[C@]34[C@@H]3[C@@H](CC[C@]4(O)C2)[C@@]2(O)CC[C@H](C(O)CO)[C@@]2(C)C[C@H]3OCOC)O[C@H]1C` (mixture of isomers) was 2100 to 3700 nM; that for `C[C@@H]1O[C@@H](O[C@H]2C[C@H]3OC(C)(C)OC[C@]34[C@H]3[C@H](O)C[C@]5(C)[C@@H](C6=CC(=O)OC6)CC[C@]5(O)[C@@H]3CC[C@]4(O)C2)[C@@H]2OC(C)(C)O[C@@H]2[C@H]1O` was 4 to 4.3 nM.
For the molecule `COCO[C@@H]1[C@H]2OC(C)(C)O[C@H]2[C@H](O[C@H]2C[C@H]3OC(C)(C)OC[C@]34[C@@H]3[C@@H](CC[C@]4(O)C2)[C@@]2(O)CC[C@H](CO)[C@@]2(C)C[C@H]3OCOC)O[C@H]1C`, the half-inhibitory concentration (IC50) in data set [2], in data set [4] and in data set [5] was greater than 100000 nM in each case. In addition, the “inhibition (INH)” value in data set [3] is “Not Active”. The inhibition result in [6], in data set [7], in data set [8], in data set [9], in data set [10] and in data set [11] was “Active” in each case. In addition, the inhibition entry in data set [12] and in data set [14] was “Active” in each case. Further, the Activity entry in data set [13] is given as “Non-Toxic”.
Turning to `C[C@@H]1O[C@@H](O[C@H]2C[C@@H](O)[C@]3(CO)[C@H]4[C@H](O)C[C@]5(C)[C@@H](C(O)c6cn(Cc7ccc(F)cc7)nn6)CC[C@]5(O)[C@@H]4CC[C@]3(O)C2)[C@H](O)[C@H](O)[C@H]1O` (mixture of isomers), in data set [1], the IC50 was in the range of 13 to 44 nM.

As usually defined, the IC50 is the concentration that inhibits the measured activity by half.
